This passage reports Ratio Ki, logD and Ki results from ChEMBL document CHEMBL1139340, “Synthesis, radiosynthesis, and biological evaluation of carbon-11 and fluorine-18 labeled reboxetine analogues: potential positron emission tomography radioligands for in vivo imaging of the norepinephrine transporter” (J Med Chem, 2009).

For series [1], the species on record is Homo sapiens. The series is described as follows: Selectivity for human NET over human DAT. Put shortly:
(§1)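 Competition binding in stably transfected cells expressing human transporters: NET vs [3H]nisoxetine and SERT vs [3H]citalopram in HEK-293 cells; DAT vs [125I]RTI-55 in canine kidney cells. Ki as geometric mean of at least three experiments in triplicate; selectivity as ratio of SERT or DAT Ki to NET Ki.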

The species entered for series [2] is Homo sapiens. The series is described as follows: Selectivity for human NET over human SERT. In a few lines:
as §1

Series [3] is described as follows: Lipophilicity, log P at pH 7.4. It is filed as physicochemical. Conditions: buffer. In a few lines: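 Radiotracer (~5–10 μCi) in 2 mL 1-octanol plus 2 mL 0.02 M sodium phosphate buffer, pH 7.4. Vortexed 10 min at room temperature, centrifuged 5 min. 0.5 mL of each layer gamma-counted and decay corrected. log P = log(octanol counts/buffer counts), done three times and averaged.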

In series [4] the target is Sodium-dependent noradrenaline transporter (Homo sapiens, UniProt P23975). Briefly: Displacement of [3H]nisoxetine from human NET receptor expressed in HEK293 cells. It is filed as cell-based.
Sequence of Sodium-dependent noradrenaline transporter (P23975 whole entry): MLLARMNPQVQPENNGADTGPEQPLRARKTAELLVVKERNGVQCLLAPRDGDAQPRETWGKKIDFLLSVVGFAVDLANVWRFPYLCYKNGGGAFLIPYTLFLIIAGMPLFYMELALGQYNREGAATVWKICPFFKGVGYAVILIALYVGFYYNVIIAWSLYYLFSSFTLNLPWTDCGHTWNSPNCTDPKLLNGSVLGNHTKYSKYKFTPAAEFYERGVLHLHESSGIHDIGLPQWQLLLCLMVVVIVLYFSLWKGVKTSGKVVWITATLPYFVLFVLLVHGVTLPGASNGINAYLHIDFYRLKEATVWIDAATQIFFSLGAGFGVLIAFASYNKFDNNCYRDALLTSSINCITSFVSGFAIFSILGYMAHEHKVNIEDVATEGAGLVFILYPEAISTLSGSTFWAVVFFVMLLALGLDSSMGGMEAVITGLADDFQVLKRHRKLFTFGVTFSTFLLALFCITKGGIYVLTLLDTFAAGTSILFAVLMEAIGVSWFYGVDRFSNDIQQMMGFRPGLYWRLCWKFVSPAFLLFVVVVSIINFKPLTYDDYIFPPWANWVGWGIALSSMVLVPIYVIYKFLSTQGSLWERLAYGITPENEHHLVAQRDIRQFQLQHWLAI
In series [5] the target is Sodium-dependent dopamine transporter (Homo sapiens, UniProt Q01959). Briefly: Displacement of [125I]RTI-55 from human DAT receptor expressed in canine kidney cells. It counts as cell-based. Put shortly:
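Competition binding against [¹²⁵I]RTI-55 in canine kidney cells stably transfected with human DAT. Ki in nM, geometric mean ± SD of at least three separate experiments, each run in triplicate.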

Series [6] addresses Sodium-dependent serotonin transporter (Homo sapiens, UniProt P31645). The series is described as follows: Displacement of [3H]citalopram from human SERT receptor expressed in HEK293 cells. It is filed as cell-based. In a few lines:
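Competition binding against [³H]citalopram in HEK-293 cells stably transfected with human SERT. Ki in nM, geometric mean ± SD of at least three separate experiments, each run in triplicate.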

Sequence of Sodium-dependent serotonin transporter (P31645 whole entry): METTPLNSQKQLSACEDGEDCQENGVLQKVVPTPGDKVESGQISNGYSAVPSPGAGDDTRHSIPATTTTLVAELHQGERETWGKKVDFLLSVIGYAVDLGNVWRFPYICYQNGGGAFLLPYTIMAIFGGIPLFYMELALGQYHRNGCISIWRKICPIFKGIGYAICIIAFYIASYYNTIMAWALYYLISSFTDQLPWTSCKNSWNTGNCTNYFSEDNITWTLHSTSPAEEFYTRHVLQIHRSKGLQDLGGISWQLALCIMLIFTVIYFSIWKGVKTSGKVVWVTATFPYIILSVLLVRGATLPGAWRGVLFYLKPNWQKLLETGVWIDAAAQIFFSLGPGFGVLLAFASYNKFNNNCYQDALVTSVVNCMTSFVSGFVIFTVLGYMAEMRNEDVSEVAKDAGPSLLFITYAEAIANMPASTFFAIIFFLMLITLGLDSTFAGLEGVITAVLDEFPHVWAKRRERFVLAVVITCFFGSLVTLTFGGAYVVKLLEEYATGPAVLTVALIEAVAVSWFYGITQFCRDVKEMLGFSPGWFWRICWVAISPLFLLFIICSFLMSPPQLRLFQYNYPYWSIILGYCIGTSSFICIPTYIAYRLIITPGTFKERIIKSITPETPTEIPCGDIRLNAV
Sequence of Sodium-dependent dopamine transporter (Q01959 whole entry): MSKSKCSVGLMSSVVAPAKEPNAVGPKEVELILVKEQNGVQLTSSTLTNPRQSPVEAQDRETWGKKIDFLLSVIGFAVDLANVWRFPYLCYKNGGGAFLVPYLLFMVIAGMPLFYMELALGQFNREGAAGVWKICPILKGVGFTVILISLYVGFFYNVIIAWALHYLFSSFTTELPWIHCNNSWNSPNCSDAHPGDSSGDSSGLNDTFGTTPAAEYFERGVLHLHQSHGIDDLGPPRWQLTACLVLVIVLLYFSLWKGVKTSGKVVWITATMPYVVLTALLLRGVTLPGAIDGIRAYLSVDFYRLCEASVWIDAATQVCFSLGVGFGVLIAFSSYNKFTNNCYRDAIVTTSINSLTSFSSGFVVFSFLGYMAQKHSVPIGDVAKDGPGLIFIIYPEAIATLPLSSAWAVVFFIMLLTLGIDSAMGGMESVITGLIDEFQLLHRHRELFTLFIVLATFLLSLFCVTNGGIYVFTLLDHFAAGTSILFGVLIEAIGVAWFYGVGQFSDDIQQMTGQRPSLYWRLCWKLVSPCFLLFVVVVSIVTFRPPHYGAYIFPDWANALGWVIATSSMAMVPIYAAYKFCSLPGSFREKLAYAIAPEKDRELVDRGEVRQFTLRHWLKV

As for `Cc1ccccc1O[C@@H](c1ccccc1)[C@@H]1CNCCO1`, the Ratio Ki in series [1] came out at 321; in series [2] it was 92. Further, the logD in series [3] was 2.04. In addition, the values for the inhibition constant (Ki) in series [4], in series [5] and in series [6] were 1.02 nM, 327 nM and 93 nM, respectively.
